The values that follow come from ChEMBL document CHEMBL4825663 (J Med Chem, 2021).

In general, IC50 refers to the concentration that inhibits the measured activity by half. One may read the solubility as the concentration that dissolves in the medium under given conditions. The term bioavailability denotes dose-corrected exposure relative to a reference, in per cent.

A short description of series [1]: Inhibition of P-gp in MDCK-MDR1 cells assessed as reduction in basal to apical transport of paclitaxel measured after 120 mins by LC-MS/MS analysis. It counts as cell-based. Conditions: Canis lupus familiaris, MDCK-MDR1, 2 h.
Series [2] in a line: Aqueous solubility of compound at pH 3.8. Conditions: aqueous solution. Format: physicochemical.
A short description of series [3]: Drug distribution in Beagle dog spinal cord. It counts as ADME, tissue-based, Canis lupus familiaris. The following applies: in vivo.
Series [4] can be described thus: Drug distribution in Sprague-Dawley rat bile. It counts as ADME, tissue-based. Conditions: in vivo.
Series [5] deals with T1, Solute carrier organic anion transporter family member 1B3 (Homo sapiens, UniProt Q9NPD5).
T1 sequence (Q9NPD5 whole entry): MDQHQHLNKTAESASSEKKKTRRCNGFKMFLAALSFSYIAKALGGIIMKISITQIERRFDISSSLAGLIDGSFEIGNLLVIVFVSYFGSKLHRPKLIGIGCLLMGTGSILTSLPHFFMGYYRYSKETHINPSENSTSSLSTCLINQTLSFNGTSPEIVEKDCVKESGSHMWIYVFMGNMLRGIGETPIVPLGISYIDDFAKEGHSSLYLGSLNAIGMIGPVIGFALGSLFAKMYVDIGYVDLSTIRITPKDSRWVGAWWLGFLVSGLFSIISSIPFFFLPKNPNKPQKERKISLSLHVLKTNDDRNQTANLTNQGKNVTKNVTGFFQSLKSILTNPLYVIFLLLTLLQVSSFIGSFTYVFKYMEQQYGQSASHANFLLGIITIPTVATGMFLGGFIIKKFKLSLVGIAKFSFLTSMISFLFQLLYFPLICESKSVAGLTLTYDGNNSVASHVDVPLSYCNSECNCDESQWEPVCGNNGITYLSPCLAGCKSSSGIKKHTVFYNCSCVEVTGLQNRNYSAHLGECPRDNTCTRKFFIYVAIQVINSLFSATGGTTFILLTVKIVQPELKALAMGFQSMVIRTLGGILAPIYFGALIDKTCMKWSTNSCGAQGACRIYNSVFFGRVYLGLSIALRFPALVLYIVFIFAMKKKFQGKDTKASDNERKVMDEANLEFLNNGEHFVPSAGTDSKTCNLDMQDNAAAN
Nature of the series: Inhibition of human OATP1B3 assessed as reduction in intracellular probe substrate accumulation upto 100 uM by microplate scintillation counter analysis relative to control. It counts as cell-based. Put shortly:
(§1)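 Cellular uptake-inhibition assays used Chinese hamster ovary, HEK293 or MDCKII cells stably expressing the respective human SLC transporter, run alongside the corresponding control cells. Inhibitor was tested at concentrations up to 100 μM.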

Series [6] can be described thus: Toxicity in Beagle dog at 200 mg/kg, po administered as repeated dose and measured upto 13 weeks. Format: organism-based, Canis lupus familiaris. Conditions: in vivo, 2184 h.
The target of series [7] is T2, Solute carrier family 22 member 6 (Homo sapiens, UniProt Q4U2R8).
T2 sequence (Q4U2R8 whole entry): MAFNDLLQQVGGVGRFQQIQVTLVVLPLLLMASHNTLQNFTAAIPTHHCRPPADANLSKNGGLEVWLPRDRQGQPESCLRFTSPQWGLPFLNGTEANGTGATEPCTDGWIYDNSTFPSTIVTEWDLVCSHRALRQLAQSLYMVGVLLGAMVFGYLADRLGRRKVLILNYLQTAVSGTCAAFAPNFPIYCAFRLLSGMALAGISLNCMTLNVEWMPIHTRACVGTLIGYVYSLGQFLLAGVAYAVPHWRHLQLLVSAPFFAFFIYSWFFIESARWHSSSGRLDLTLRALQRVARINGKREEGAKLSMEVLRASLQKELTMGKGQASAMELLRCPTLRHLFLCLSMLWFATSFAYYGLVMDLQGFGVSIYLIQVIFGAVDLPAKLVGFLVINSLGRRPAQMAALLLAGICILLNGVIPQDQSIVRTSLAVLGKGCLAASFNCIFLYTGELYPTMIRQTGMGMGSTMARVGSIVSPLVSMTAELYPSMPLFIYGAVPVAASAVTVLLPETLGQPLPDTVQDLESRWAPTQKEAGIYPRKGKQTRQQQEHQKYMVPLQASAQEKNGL
Nature of the series: Inhibition of human OAT1 assessed as reduction in intracellular probe substrate accumulation upto 100 uM by microplate scintillation counter analysis relative to control. Format: cell-based. Put shortly:
as §1

Series [8] is described as follows: Drug distribution in Beagle dog bile. It counts as ADME, tissue-based, Canis lupus familiaris. The following applies: in vivo.
Series [9] relates to MDA-MB-231. Nature of the series: Antitumor activity against human MDA-MB-231 cells xenografted in athymic nude mouse assessed as reduction in tumor growth at 30 mg/kg, po administered every other day for 4 doses in presence 12 mg/kg encequidar and monitored for 70 to 82 days. Format: functional, organism-based. The following applies: time 70-82 day.
Series [10] can be described thus: Drug absorption in fed Beagle dog plasma at 6 mg/kg, po measured upto 24 hrs in presence of 3 mg/kg encequidar by LC-MS/MS analysis. It counts as ADME, organism-based, Canis lupus familiaris. The following applies: in vivo.
The nature of series [11]: Toxicity in athymic nude mouse xenografted with human NCI-H460 cells assessed as mortality at 30 to 50 mg/kg, po administered every other day for 4 doses in presence of 12 to 20 mg/kg encequidar and monitored for 48 days. It counts as organism-based. The following applies: in vivo, 1152 h, dose 30-50 mg/kg, time 48 day. In general terms: Xenograft models place foreign cells or tissue in a host animal.

The test system of series [12] is MDA-MB-231. Nature of the series: Antitumor activity against human MDA-MB-231 cells xenografted in athymic nude mouse assessed as reduction in median number of days for tumor to reach two tumor mass doubling at 20 mg/kg, po administered every other day for 4 doses in presence of 8 mg/kg encequidar and monitored for 70 to 82 days (reference value: 13.1 day). Format: functional. The following applies: time 70-82 day.

In series [13] the test system is HT-29. In words: Antitumor activity against human HT-29 cells xenografted in athymic nude mouse assessed as induction of remission of tumor growth at 40 mg/kg, po in presence of 20 mg/kg encequidar measured until day 47. It counts as functional, organism-based.
Series [14] in a line: Drug accumulation in Sprague-Dawley rat plasma at 20 mg/kg, po administered once per week for 4 weeks in presence of 10 mg/kg encequidar by LC-MS/MS analysis. The following applies: in vivo, 672 h. Format: ADME, organism-based.
Series [15] relates to MDA-MB-231. In words: Antitumor activity against human MDA-MB-231 cells xenografted in athymic nude mouse assessed as reduction in median number of days for tumor to reach two tumor mass doubling at 12 mg/kg, iv administered every other day for 4 doses and monitored for 70 to 82 days (reference value: 13.1 day). Format: functional. Conditions: time 70-82 day.
Series [16] deals with NCI-H460. In words: Antitumor activity against human NCI-H460 cells xenografted in athymic nude mouse assessed as median tumor growth delay at 40 mg/kg, po administered every other day for 4 doses in presence of 16 mg/kg encequidar and monitored for 48 days. It counts as functional. Conditions: time 48 day. In short, it runs like this: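 Female athymic NCr-nu mice carried subcutaneous NCI-H460 xenografts. […] Tumor weights and body weights were followed for 48 days after implantation. Read-out was median tumor growth delay.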

For series [17], the system named is SK-OV-3. In words: Antitumor activity against human SK-OV-3 cells xenografted in athymic nude mouse assessed as tumor growth inhibition in presence of encequidar. Format: functional.
Series [18] in a line: Drug distribution in BALB/c mouse kidney at 20 mg/kg, po measured upto 24 hrs in presence of 10 mg/kg encequidar by LC-MS/MS analysis. Format: ADME, organism-based. The following applies: in vivo.
Series [19] can be described thus: Oral bioavailability in Sprague-Dawley rat at 20 mg/kg measured upto 24 hrs in presence of 10 mg/kg encequidar by LC-MS/MS analysis. Format: ADME, organism-based. Conditions: in vivo.

Each structure is given as a SMILES string. Converted amounts (≈) assume the structure as drawn. The source made the active and inactive calls. No cut-off for these calls is given here.

With `COc1cc2c(cc1OC)CN(CCc1ccc(-n3nnc(-c4cc(OC)c(OC)cc4NC(=O)c4cc(=O)c5ccccc5o4)n3)cc1)CC2`, the IC50 in series [1] turned out to be 35 nM. The concentration in solution in series [2] (solubility) was 0.219 µg/mL (≈ 0.318 µM). The Drug uptake result in [3] is reported as “Not Active”; in series [4], “Active”; in series [8], “Active”. The “inhibition (INH)” value in series [5] and in series [7] was less than 50% throughout. Also, the Activity entry in series [6] is given as “Non-Toxic”.

As to `CC(=O)O[C@H]1C(=O)[C@@]2(C)[C@H]([C@H](OC(=O)c3ccccc3)[C@]3(O)C[C@H](OC(=O)[C@H](O)[C@@H](NC(=O)c4ccccc4)c4ccccc4)C(C)=C1C3(C)C)[C@]1(OC(C)=O)CO[C@@H]1C[C@@H]2O` [PACLITAXEL], the result in series [9], in [13] and in [17] was Active. The Drug absorption result in series [10] was “Not Active”. Moreover, in series [11], the Activity entry is listed as “Non-Toxic”. The Time in [12] came to 15.1 days; in series [15], 26.1 days; in series [16], 8.7 days. The Drug uptake entry in series [14] is listed as “Not Active”; in [18], “Active”. Besides, the bioavailability in [19] is 41.3%.
